Screening results from PubChem BioAssay.
p47phox inh – p47phox/p22phox peptide binding inhibitors, primary screen, biochemical, uHTS, NADPH oxidase regulatory subunit; Neutrophil cytosol factor 1 (Homo sapiens), P14598; fluorescence polarization, 2 h; inhibition, % at 24.7 µM; 220,000 compounds, 0.53% hits; AID 1274, 2008;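 active means inhibition above about 30%, limit read from the data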
HSV replic up – enhancers of HSV replication in host cells, fold increase, host cell viability; maximum fold increase; HSV replication augmentation in cells; 220,000 compounds, 0.005% hits; in the data active means maximum fold increase above about 1.5; tested in PC3 cells
ABCB1 inh – ABCB1 efflux pump inhibitors, primary screen, cell-based, multiplex, flow cytometry, ABCG2 counter-screen | CCRF-Adr cells, JC-1 efflux | inhibition, % at 6.6 µM | 190,000 compounds, 0.067% hits | AID 1326, 2008; in the data active means inhibition above about 40%;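 further: higher value means more JC-1 retained so stronger ABCB1 efflux block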
PKD1 kinase inh – inhibitors of human PKD1 kinase, biochemical, fluorescence polarization; 200,000 compounds, 0.056% hits; PKD1 kinase fluorescence polarization assay; inhibition, % (no concentration beside the values); AID 797, 2007; Serine/threonine-protein kinase D1 (Homo sapiens), Q15139; in the data active means inhibition above about 50%
ABCG2 inh – ABCG2 efflux pump inhibitors, primary screen, multiplex with ABCB1, IgMXP3 cells, flow cytometry. inhibition, % at 6.6 µM. JC-1 efflux. AID 1325, 2008. 190,000 compounds, 0.1% hits;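 active means inhibition above 80%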
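Test system: IgMXP3 cells (ABCG2) mixed with DDAO far-red-labelled CCRF-Adr cells (ABCB1). Reagent: JC-1 transporter substrate. Compound dosing: single test compound dose, 6.6 µM final. Times: 10 min compound exposure, 25 °C. Detection: flow cytometry of retained JC-1 fluorescence. Read-out basis: efflux inhibition in percent versus controls. Controls: nicardipine and DMSO wells.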
PHOSPHO1 block – PubChem AID 1565; 290,000 compounds, 1.1% hits; inhibition, % at 13.3 µM; recombinant PHOSPHO1, absorbance phosphatase assay; in the data active means inhibition above about 60%
Of the large screens only hits and unclear results are named; the others gave an inactive call. The list is not random: actives were taken first. Their share in the collection is about 1.6%.

Cc1ccc(S(=O)(=O)n2nc(C)cc2C)cc1	p47phox inh 43
COc1cc(OC)c2ccc(=O)oc2c1C(CCN1CCN(c2ccccc2)CC1)c1ccc(N(C)C)cc1 (stereo not drawn)	p47phox inh 94 (no result: ABCB1 inh, PKD1 kinase inh, ABCG2 inh)
COc1cc(C(=O)NNC(=S)NC(=O)c2ccc(F)cc2)cc(OC)c1OC	none (no result: ABCB1 inh, PKD1 kinase inh, ABCG2 inh)
Cc1[nH]c2ccccc2c1/C=C(\C#N)C(=O)NC(C)c1ccccc1 (stereo not drawn)	PHOSPHO1 block 94 (no result: HSV replic up)
CCOC(=O)N1CCC(=NNS(=O)(=O)c2cccc([N+](=O)[O-])c2)CC1	none
COc1ccc(COc2ccc(C3C(S(=O)(=O)c4ccccc4)CON3C)cc2OC)cc1 (stereo not drawn)	none
C/C(=N\NC(=O)c1ccc(Cl)cc1)c1cccs1	p47phox inh 38
CCC(C(=O)NC1CC1)n1nc(C)c2c(C)n(-c3ccccc3)nc2c1=O (stereo not drawn)	PHOSPHO1 block 64.7 (no result: p47phox inh, HSV replic up, ABCB1 inh, PKD1 kinase inh, ABCG2 inh)
CN(C(=O)COC(=O)c1ccccc1SCC(=O)NC1CCCCCCC1)C1CCS(=O)(=O)C1 (stereo not drawn)	none
O=c1c2c([N+](=O)[O-])cc([N+](=O)[O-])cc2sn1-c1ccc(Br)cc1	p47phox inh 73.9, PHOSPHO1 block 88.7
CSc1ncc(Cl)c(C(=O)Nc2ccccc2Cl)n1	none
CCN(CC(=O)Nc1cc(Cl)ccc1C)C(=O)c1ccc(=O)n(Cc2ccccc2)n1	PHOSPHO1 block 62 (no result: p47phox inh, HSV replic up, ABCB1 inh, PKD1 kinase inh, ABCG2 inh)
Cc1ccc(NC(=O)NCc2ccccn2)cc1Cl	none (no result: p47phox inh, HSV replic up, ABCB1 inh, PKD1 kinase inh, ABCG2 inh)
COc1ccc(C(=O)NCC(=O)NCC(=O)OCC(=O)C(C)(C)C)cc1	none
COc1ccc(C2CC(=O)N3CN(c4ccc(C)c(Cl)c4)CSC3=C2C#N)cc1OC (stereo not drawn)	PHOSPHO1 block 81.0
O=C(CSc1nccn1-c1ncc(C(F)(F)F)cc1Cl)c1ccc(Br)cc1	none
COc1cc(-c2nnc3sc(Cc4ccccc4)nn23)cc(OC)c1OC	PHOSPHO1 block 70
COCCn1c(N)c(Sc2ccc(C)cc2)c(=O)[nH]c1=O	none (no result: p47phox inh, HSV replic up, ABCB1 inh, PKD1 kinase inh, ABCG2 inh)
c1ccc(-c2nc3ccccc3c3nncn23)cc1	p47phox inh 34.7 (no result: HSV replic up)
Oc1ccc(Nc2nc3ccccc3nc2Nc2ccc(O)cc2)cc1	p47phox inh 66.3, PHOSPHO1 block 99.8
CCOC(=O)c1sc2nc(C3CC3)cc(-c3ccc(OC)cc3)c2c1N	PHOSPHO1 block 74
O=c1c2c([N+](=O)[O-])cc([N+](=O)[O-])cc2sn1Cc1ccccc1	none (no result: p47phox inh, HSV replic up, ABCB1 inh, PKD1 kinase inh, ABCG2 inh)
Cn1c(N)c(C(=O)COC(=O)CSc2ccc(Cl)cc2)c(=O)n(C)c1=O	none
C=CCn1c(SCC)nc2sc3c(c2c1=O)CCc1ccccc1-3	none
Cc1cc(NC(=O)CSc2nc3ccc(Cl)cc3[nH]2)no1	none
COc1cccc(OC)c1/C(O)=C(\C#N)c1nc2ccccc2[nH]1	PHOSPHO1 block 60
COc1ccc(C(CC(=O)O)NC(C)=O)cc1OC (stereo not drawn)	none
CC(C)(C)/C(O)=C(/C#N)c1nc2ccccc2[nH]1	none
S=c1[nH]nc(-c2ccccc2)n1Cc1ccccc1	PHOSPHO1 block 105
COc1ccc(Cc2nc3ccc(C(=O)N4CCN(C)C(C)C4)cc3o2)cc1OC (stereo not drawn)	none (no result: p47phox inh, HSV replic up, ABCB1 inh, PKD1 kinase inh, ABCG2 inh)
CCn1ccnc1CN(C)Cc1nc(-c2ccc(C(=O)OC)cc2)no1	PHOSPHO1 block 60.5 (no result: ABCB1 inh, PKD1 kinase inh, ABCG2 inh)
CCCCN1C(=O)C(=O)N(CC(=O)N2N=C3/C(=C/c4ccco4)CCCC3C2c2ccco2)C1=O (stereo not drawn)	PHOSPHO1 block 62
CCCCNC(=O)c1onc(CSc2ccc(OC)cc2)c1C(=O)O	PHOSPHO1 block 97.7
N/N=C1\CCCc2c1[nH]c1ccc([N+](=O)[O-])cc21	PHOSPHO1 block 88 (no result: ABCB1 inh, PKD1 kinase inh, ABCG2 inh)
COc1ccc(-n2cc(-c3ccc(Cl)cc3)[nH]c2=S)cc1	PHOSPHO1 block 60.0 (no result: ABCB1 inh, PKD1 kinase inh, ABCG2 inh)
CCOC(=O)c1ccc2c(c1)nc(SCC(=O)c1ccco1)n2CC	PHOSPHO1 block 79
O=C(CN1CCN(C(=O)c2cccc(F)c2)CC1)NC1CCCCC1	none
CCN(CC)S(=O)(=O)c1cccc(C(=O)N[C@H](C(=O)O)C(C)C)c1	p47phox inh 91.6
Cc1[nH]c2ccccc2c1/C=C(\C#N)C(=O)NC1CC1	none (no result: p47phox inh, HSV replic up, ABCB1 inh, PKD1 kinase inh, ABCG2 inh)
